Experimental data from ChEMBL document CHEMBL1143177, “Antitumor effects of curcumin and structurally beta-diketone modified analogs on multidrug resistant cancer cells” (Bioorg Med Chem Lett, 2008).

Experiments:
[1] = Growth inhibition of human HA22T/VGH cells after 72 hrs by MTS assay
MCF7 = test: Growth inhibition of human MCF7 cells after 72 hrs by MTS assay; details: MCF7, 72 h
MCF7R = test: Growth inhibition of human multidrug-resistant MCF7R cells after 72 hrs by MTS assay
[2] = target: Transcription factor p65 (Homo sapiens) (UniProt Q04206); test: Reduction in DNA binding activity of NF-kappaB p65 subunit in human HA22T/VGH cells after 1.5 hrs relative to control; assay type: cell-based; details: concentration not given here
Procedure, shortened: (§1)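 HA22T/VGH cells, which have constitutively active NF-κB, were exposed to compounds at 20 µM for 1.5 or 4 h. DNA-binding activity of the NF-κB p65 subunit was measured and expressed as percent of untreated control.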

[3] = target: Transcription factor p65 (Homo sapiens) (UniProt Q04206); test: Reduction in DNA binding activity of NF-kappaB p65 subunit in human HA22T/VGH cells after 4 hrs relative to control; assay type: cell-based; details: concentration not given here
Procedure, shortened: as §1

Sequence of Transcription factor p65 (Homo sapiens) (Q04206 whole entry): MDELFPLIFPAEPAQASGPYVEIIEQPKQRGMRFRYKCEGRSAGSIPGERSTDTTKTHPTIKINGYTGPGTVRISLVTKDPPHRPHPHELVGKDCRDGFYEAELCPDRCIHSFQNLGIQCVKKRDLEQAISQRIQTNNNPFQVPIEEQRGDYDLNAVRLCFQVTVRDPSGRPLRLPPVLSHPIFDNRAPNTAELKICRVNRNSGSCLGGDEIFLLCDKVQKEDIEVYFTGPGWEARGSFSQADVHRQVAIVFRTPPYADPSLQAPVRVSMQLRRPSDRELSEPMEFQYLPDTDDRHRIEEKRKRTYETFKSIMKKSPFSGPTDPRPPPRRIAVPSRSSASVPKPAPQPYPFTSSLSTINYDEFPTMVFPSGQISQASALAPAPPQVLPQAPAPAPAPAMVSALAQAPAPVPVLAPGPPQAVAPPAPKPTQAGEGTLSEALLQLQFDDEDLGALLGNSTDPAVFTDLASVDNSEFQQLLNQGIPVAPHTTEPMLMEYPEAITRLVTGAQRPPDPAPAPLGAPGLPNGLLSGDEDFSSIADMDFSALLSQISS

SMILES | IC50 (MCF7) | IC50 (MCF7R) | inhibition [2] | inhibition [3] | IC50 [1] | IC70 [1] | IC70 (MCF7) | IC70 (MCF7R)
COc1cc(/C=C/C(=O)CC(=O)/C=C/c2ccc(O)c(OC)c2)ccc1O [CURCUMIN] | 29.3 µM | 26.2 µM | – | – | 17.4 µM | 24.6 µM | 51.7 µM | 46.2 µM
COc1cc(/C=C/C(=O)/C=C(/C=C/c2ccc(O)c(OC)c2)NC(C)c2ccccc2)ccc1O (stereo unspecified) | > 100 µM | > 100 µM | – | – | > 100 µM | > 100 µM | > 100 µM | > 100 µM
COc1cc(/C=C/c2cc(/C=C/c3ccc(O)c(OC)c3)on2)ccc1O | 13.1 µM | 12 µM | – | – | 12.8 µM | 18.3 µM | 23.2 µM | 24.7 µM
CCNC(=C\C(=O)/C=C/c1ccc(O)c(OC)c1)/C=C/c1ccc(O)c(OC)c1 | 93 µM | 67.6 µM | – | – | 26.1 µM | 64.4 µM | > 100 µM | 88.8 µM
COc1cc(/C=C/C(=O)/C=C(N)/C=C/c2ccc(O)c(OC)c2)ccc1O | 49.9 µM | 54.7 µM | – | – | 33 µM | 41.1 µM | 68.1 µM | 81.8 µM
COc1cc(/C=C/C(=O)/C=C(/C=C/c2ccc(O)c(OC)c2)NC(C)C)ccc1O | 70.3 µM | 49.8 µM | – | – | 26.3 µM | 29.8 µM | 93.5 µM | 79.5 µM

Further lines, with some results ahead:

IC50 (MCF7) | IC50 (MCF7R) | inhibition [2] | inhibition [3] | SMILES | IC50 [1] | IC70 [1] | IC70 (MCF7) | IC70 (MCF7R)
36.3 µM | 39 µM | – | – | CO/N=C(\C=C\c1ccc(O)c(OC)c1)CC(/C=C/c1ccc(O)c(OC)c1)=N/OC | 32.9 µM | 40.4 µM | 43.4 µM | 52.8 µM
7.1 µM | 9.3 µM | 33.7% | 64.3% | COc1cc(/C=C/C(CC(/C=C/c2ccc(O)c(OC)c2)=N/OCc2ccccc2)=N\OCc2ccccc2)ccc1O | 5.9 µM | 8.4 µM | 9.2 µM | 12.9 µM
> 100 µM | > 100 µM | – | – | COc1cc(/C=C/C(=O)/C=C(/C=C/c2ccc(O)c(OC)c2)NCc2ccccc2)ccc1O | > 100 µM | > 100 µM | > 100 µM | > 100 µM
